Measurements from different studies.
Lines come from different studies, so protocols differ.
CA9: Carbonic anhydrase 9 (CA9, Homo sapiens, UniProt Q16790)
gyrB: DNA gyrase subunit B (gyrB, Escherichia coli, UniProt P0AES6)
PKN1: Serine/threonine-protein kinase N1 (PKN1, Homo sapiens, UniProt Q16512)
Adora1: Adenosine receptor A1 (Adora1, Rattus norvegicus, UniProt P25099)
Melanocortin receptor 5: Melanocortin receptor 5 (Mus musculus, UniProt P41149)
GRM4: Metabotropic glutamate receptor 4 (GRM4, Homo sapiens, UniProt Q14833)

Compound | target | test | conditions | quantity | result
NS(=O)(=O)c1ccc(NC(=O)C(Cc2c[nH]c3ccccc23)NC(=O)c2cccs2)cc1 (centres unmarked) | CA9 | enzyme activity, inhibitor | – | IC50 | 37.2 nM
CNc1cccc2cc(C(=O)NCc3ccc(C(=O)O)cc3)c(=O)[nH]c12 | gyrB | binding, ITC | – | Kd | 9.3 nM
CC(C)NC[C@@H](C(=O)N1CCN(c2ncnc3c2[C@H](C)C[C@H]3O)CC1)c1ccc(Cl)cc1 | PKN1 | enzyme activity, inhibitor | – | IC50 | 30 nM
CCCC(C)N1CCCn2c1nc1c2c(=O)n(C)c(=O)n1C (centres unmarked) | Adora1 | ligand displacement, radioligand | cell membranes | Ki | > 25000 nM
Cc1cc(C(=O)Nc2ccccc2C(=O)NCc2cn(C)nn2)c(C)n1Cc1ccc(S(N)(=O)=O)cc1 | CA9 | enzyme activity, inhibitor | – | IC50 | 38.9 nM
N=C(N)NCCC[C@H](NC(=O)[C@H](CC(=O)O)NC(=O)[C@H](Cc1c[nH]c2ccccc12)NC(=O)[C@H](CCCNC(=N)N)NC(=O)[C@H](Cc1ccccc1)NC(=O)[C@@H](N)Cc1c[nH]cn1)C(=O)N[C@@H](Cc1ccccc1)C(=O)NCC(=O)O | Melanocortin receptor 5 | reporter gene, agonist | – | EC50 | 760 nM
CCCCCC(C)N1CCCn2c1nc1c2c(=O)n(C)c(=O)n1C (centres unmarked) | Adora1 | ligand displacement, radioligand | cell membranes | Ki | > 25000 nM
CSCC[C@H](NC(=O)[C@@H](NC(=O)[C@@H](N)Cc1ccc(O)cc1)C(C)C)C(=O)NCC(=O)N[C@@H](Cc1c[nH]cn1)C(=O)N[C@@H](Cc1ccccc1)C(=O)N[C@@H](CCCNC(=N)N)C(=O)N[C@@H](Cc1c[nH]c2ccccc12)C(=O)N[C@@H](CC(=O)O)C(=O)O | Melanocortin receptor 5 | reporter gene, agonist | – | EC50 | 73 nM
Cn1cc(-c2ccc(N3CCN(C(=O)c4ccc(S(N)(=O)=O)c(Br)c4)CC3)c3cc[nH]c23)nn1 | CA9 | enzyme activity, inhibitor | – | IC50 | 12.9 nM
CSCC[C@H](NC(=O)[C@@H](NC(=O)[C@@H](N)Cc1ccc(O)cc1)C(C)C)C(=O)NCC(=O)N[C@@H](Cc1c[nH]cn1)C(=O)N[C@@H](Cc1ccccc1)C(=O)N[C@@H](CCCNC(=N)N)C(=O)N[C@@H](Cc1c[nH]c2ccccc12)C(=O)O | Melanocortin receptor 5 | reporter gene, agonist | – | EC50 | 710 nM
CC(C)N1CCCn2c1nc1c2c(=O)n(C)c(=O)n1C | Adora1 | ligand displacement, radioligand | cell membranes | Ki | > 25000 nM
CC(=O)Nc1cccc2c1CC(C)N2Cc1ccoc1C(=O)Nc1ccc(S(N)(=O)=O)cc1 (centres unmarked) | CA9 | enzyme activity, inhibitor | – | IC50 | 37.2 nM
CNc1cccc2cc(C(=O)NCCc3cccc(C(=O)O)c3)c(=O)[nH]c12 | gyrB | binding, ITC | – | Kd | 23 nM
N=C(N)NCCC[C@H](NC(=O)[C@H](CC(=O)O)NC(=O)[C@@H](N)Cc1c[nH]c2ccccc12)C(=O)N[C@@H](Cc1ccccc1)C(=O)NCC(=O)O | Melanocortin receptor 5 | reporter gene, agonist | – | EC50 | > 100000 nM
CNc1cccc2cc(C(=O)NCCc3ccc(C(=O)O)cc3)c(=O)[nH]c12 | gyrB | binding, ITC | – | Kd | 23 nM
Cc1cc(Nc2nc(N[C@@H](C)c3ccc(F)cc3)c(C#N)cc2F)n[nH]1 | PKN1 | enzyme activity, inhibitor | – | IC50 | 213 nM
NS(=O)(=O)c1cc(CNC(=O)N(Cc2ccc(O)cc2)CC2CC2)ccc1F | CA9 | enzyme activity, inhibitor | – | IC50 | 1200 nM
O=C(O)c1cccc(CCNC(=O)c2cc3ccccc3[nH]c2=O)c1 | gyrB | binding, ITC | – | Kd | 1400 nM

Compound | target | test | conditions | quantity | result
NS(=O)(=O)c1ccc(NC(=O)NCc2cccc(NC(=O)C3CC3)c2)cc1 | CA9 | enzyme activity, inhibitor | – | IC50 | 55 nM
CN1CCCn2c1nc1c2c(=O)n(C)c(=O)n1C | Adora1 | ligand displacement, radioligand | cell membranes | Ki | > 25000 nM
N=C(N)NCCC[C@H](NC(=O)[C@H](CC(=O)O)NC(=O)[C@H](Cc1c[nH]c2ccccc12)NC(=O)[C@H](CCCNC(=N)N)NC(=O)[C@H](Cc1ccccc1)NC(=O)[C@H](Cc1c[nH]cn1)NC(=O)CN)C(=O)N[C@@H](Cc1ccccc1)C(=O)NCC(=O)O | Melanocortin receptor 5 | reporter gene, agonist | – | EC50 | 290 nM
CCCN1CCN(c2ccc(-c3cncc(Cl)c3N3CCC4(CCNC4=O)CC3)cc2)CC1 | NUAK family SNF1-like kinase 2 (NUAK2, Homo sapiens, UniProt Q9H093) | cell-free assay | lysate | Kd | 23300 nM
CNc1cccc2cc(C(=O)Nc3cccc(C(=O)O)c3)c(=O)[nH]c12 | gyrB | binding, ITC | – | Kd | 23 nM
Cc1ccc(S(N)(=O)=O)c(C(=O)Nc2ccc(NC(=O)NCC3CCCO3)cc2)c1 (centres unmarked) | CA9 | enzyme activity, inhibitor | – | IC50 | 7880 nM
CNc1cccc2cc(C(=O)Nc3ccc(CC(=O)O)cc3)c(=O)[nH]c12 | gyrB | binding, ITC | – | Kd | 4.7 nM
CSCC[C@H](N)C(=O)NCC(=O)N[C@@H](Cc1c[nH]cn1)C(=O)N[C@@H](Cc1ccccc1)C(=O)N[C@@H](CCCNC(=N)N)C(=O)N[C@@H](Cc1c[nH]c2ccccc12)C(=O)N[C@@H](CC(=O)O)C(=O)N[C@@H](CCCNC(=N)N)C(=O)N[C@@H](Cc1ccccc1)C(=O)NCC(=O)O | Melanocortin receptor 5 | reporter gene, agonist | – | EC50 | 94 nM
CCS(=O)(=O)Nc1ccc(Nc2c3ccccc3nc3cc(NC(=O)CCCC[C@@H]4SC[C@@H]5NC(=O)N[C@@H]54)ccc23)c(OC)c1 | Lymphocyte antigen 6K (Homo sapiens, UniProt Q17RY6) | binding, SPR | – | Kd | 4700 nM
Cc1cc2nc3c(=O)[nH]c(=O)nc-3n(C[C@H](O)[C@H](O)[C@H](O)COP(=O)(O)OP(=O)(O)OC[C@H]3O[C@@H](n4cnc5c(N)ncnc54)[C@H](O)[C@@H]3O)c2cc1C | RNA-binding protein 14 (Homo sapiens, UniProt Q96PK6) | binding | lysate | Kd | 32 nM
CCCC[C@H](NC(=O)[C@@H](NC(=O)[C@@H](N)Cc1ccc(O)cc1)C(C)C)C(=O)NCC(=O)N[C@@H](Cc1c[nH]cn1)C(=O)N[C@@H](Cc1ccccc1)C(=O)N[C@@H](CCCNC(=N)N)C(=O)N[C@H](Cc1c[nH]c2ccccc12)C(=O)N[C@@H](CC(=O)O)C(=O)N[C@@H](CCCNC(=N)N)C(=O)N[C@@H](Cc1ccccc1)C(=O)NCC(=O)O | Melanocortin receptor 5 | reporter gene, agonist | – | EC50 | 10 nM
O=C(Nc1ccc(N2C(=O)c3ccccc3C2=O)c(Cl)c1)c1ncccc1Cl | GRM4 | calcium signal, agonist | – | EC50 | > 10000 nM
C=CCN1CCCn2c1nc1c2c(=O)n(C)c(=O)n1C | Adora1 | ligand displacement, radioligand | cell membranes | Ki | 4400 nM
Cc1cc(C)cc(C(=O)N2CCCC(C(=O)N(C)C(C)c3ccc(S(N)(=O)=O)cc3)C2)c1 (centres unmarked) | CA9 | enzyme activity, inhibitor | – | IC50 | 60 nM
CSCC[C@H](NC(=O)[C@@H](NC(=O)[C@@H](N)Cc1ccc(O)cc1)C(C)C)C(=O)NCC(=O)N[C@@H](Cc1c[nH]cn1)C(=O)N[C@@H](Cc1ccccc1)C(=O)N[C@@H](CCCNC(=N)N)C(=O)N[C@@H](Cc1c[nH]c2ccccc12)C(=O)N[C@@H](CC(=O)O)C(=O)N[C@@H](CCCNC(=N)N)C(=O)N[C@@H](Cc1ccccc1)C(=O)O | Melanocortin receptor 5 | reporter gene, agonist | – | EC50 | 130 nM
Cc1cnc(-c2ccc(-c3ccc(NC(=O)Nc4c(F)cc(F)cc4F)cc3F)c3c2C(=O)NC3)[nH]1 | Tyrosine-protein kinase HCK (HCK, Homo sapiens, UniProt P08631) | binding, competition with immobilised ligand | – | Kd | 18 nM
O=C(Nc1ccc(N2C(=O)c3ccccc3C2=O)c(Cl)c1)c1ncccc1O | GRM4 | calcium signal, agonist | – | EC50 | 130 nM
